Results published in ChEMBL document CHEMBL4340514, “(2S)-N-2-methoxy-2-phenylethyl-6,7-benzomorphan compound (2S-LP2): Discovery of a biased mu/delta opioid receptor agonist” (Eur J Med Chem, 2019).
Calls of active or inactive are those of the source.

Tests used:
Mu-type opioid receptor [1] = target: T1, Mu-type opioid receptor (Homo sapiens, UniProt P35372); assay: Potency index, ratio of test compounds EC50 to DADLE EC50 for agonist activity at Rluc-tagged MOR receptor (unknown origin) expressed in human […] cells co-expressing RGFP-fused to beta-arrestin-2; assay type: cell-based
T1 sequence (P35372 whole entry, the tested form may be a part): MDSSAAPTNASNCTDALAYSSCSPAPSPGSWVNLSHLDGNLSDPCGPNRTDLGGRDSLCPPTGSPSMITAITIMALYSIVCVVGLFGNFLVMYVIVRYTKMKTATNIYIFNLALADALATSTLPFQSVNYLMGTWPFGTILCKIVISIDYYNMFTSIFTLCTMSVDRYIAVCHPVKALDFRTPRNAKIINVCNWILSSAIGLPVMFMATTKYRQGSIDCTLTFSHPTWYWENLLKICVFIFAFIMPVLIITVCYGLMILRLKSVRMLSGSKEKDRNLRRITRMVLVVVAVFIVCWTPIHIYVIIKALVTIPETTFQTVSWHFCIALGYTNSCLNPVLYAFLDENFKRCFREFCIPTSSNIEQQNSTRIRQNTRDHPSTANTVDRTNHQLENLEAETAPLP
Method in brief: (§1)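 Whole SH-SY5Y cells stably co-expressing MOR-RLuc and β-arrestin 2-RGFP, plated 24 h before at 100,000 cells/well, in PBS with 0.5 mM MgCl2 and 0.9 mM CaCl2. Coelenterazine 5 µM final, added 15 min before reading; ligands incubated 5 min at room temperature. Read-out is BRET ratio (510/460 nm).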

[2] = target: Delta-type opioid receptor (Rattus norvegicus, UniProt P33533); assay: Displacement of [3H]DPDPE from DOR in rat brain membranes incubated for 45 mins by liquid scintillation counting; assay type: cell membranes
Sequence of Delta-type opioid receptor (Rattus norvegicus, UniProt P33533) (P33533 whole entry): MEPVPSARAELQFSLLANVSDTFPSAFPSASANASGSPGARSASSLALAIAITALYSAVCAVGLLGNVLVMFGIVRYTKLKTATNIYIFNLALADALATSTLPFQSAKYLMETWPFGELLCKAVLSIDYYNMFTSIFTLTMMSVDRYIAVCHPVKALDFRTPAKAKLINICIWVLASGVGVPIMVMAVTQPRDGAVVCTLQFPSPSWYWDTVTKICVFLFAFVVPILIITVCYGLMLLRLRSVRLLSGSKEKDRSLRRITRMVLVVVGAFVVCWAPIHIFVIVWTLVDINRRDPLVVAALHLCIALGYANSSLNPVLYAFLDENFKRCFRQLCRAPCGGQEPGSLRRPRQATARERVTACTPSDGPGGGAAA
Method in brief: (§2)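 Rat brain membranes in 50 mM Tris-HCl pH 7.4, incubated 45 min at 35 °C. MOR: 0.4 mg/mL protein with 1 nM [3H]-DAMGO. DOR: 0.5 mg/mL protein with 2 nM [3H]-DPDPE. Filtered and counted by liquid scintillation. Ki from nonlinear regression of a logistic fit. Three experiments in duplicate.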

Mu-type opioid receptor [3] = target: T1, Mu-type opioid receptor
[4] = Toxicity in Swiss CB1 mouse assessed as locomotor activity at 0.5 to 3.0 mg/kg, ip after 30 to 180 mins; assay type: organism-based; conditions: in vivo
Mu-type opioid receptor [5] = target: T1, Mu-type opioid receptor; assay: Bias factor, change in deltalog(Tau/KA) for agonist activity at Rluc-tagged MOR receptor (unknown origin) expressed in human […] cells co-expressing RGFP-fused to Gbeta1 assessed as increase in MOR/G beta1 protein interaction incubated for 5 mins in presence of coelenterazine by BRET assay to deltalog(Tau/KA) for agonist activity at Rluc-tagged MOR receptor (unknown origin) expressed in human […] cells co-expressing RGFP-fused to MOR/beta-arrestin-2 assessed as increase in beta-arrestin-2 protein interaction incubated for 5 mins in presence of coelenterazine by BRET assay; assay type: cell-based
[6] = target: T2, Delta-type opioid receptor (Homo sapiens, UniProt P41143); assay: Agonist activity at Rluc-tagged DOR receptor (unknown origin) expressed in human […] cells co-expressing RGFP-fused to Gbeta1 assessed as increase in DOR/G beta1 protein interaction incubated for 5 mins in presence of coelenterazine by BRET assay; assay type: cell-based
T2 sequence (P41143 whole entry, the tested form may be a part): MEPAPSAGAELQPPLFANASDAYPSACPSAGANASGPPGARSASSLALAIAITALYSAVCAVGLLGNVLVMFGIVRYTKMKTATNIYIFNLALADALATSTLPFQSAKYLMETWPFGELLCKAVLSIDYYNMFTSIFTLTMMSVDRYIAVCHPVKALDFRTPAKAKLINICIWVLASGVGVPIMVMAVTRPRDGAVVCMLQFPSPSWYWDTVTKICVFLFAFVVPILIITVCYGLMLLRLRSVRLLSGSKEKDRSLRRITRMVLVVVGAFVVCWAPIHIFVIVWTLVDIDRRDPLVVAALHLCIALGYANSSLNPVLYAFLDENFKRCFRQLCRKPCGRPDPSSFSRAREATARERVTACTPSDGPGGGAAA

Mu-type opioid receptor [7] = target: T1, Mu-type opioid receptor; remark: listed apart in the source
Mu-type opioid receptor [8] = target: T1, Mu-type opioid receptor; assay: Potency index, ratio of test compounds intrinsic activity to DADLE intrinsic activity for agonist activity at Rluc-tagged MOR receptor (unknown origin) expressed in human […] cells co-expressing RGFP-fused to beta-arrestin-2; assay type: cell-based; method in brief: as §1
Rattus norvegicus = species: Rattus norvegicus; assay: Selectivity ratio of Ki for DOR in rat brain membranes to Ki for MOR in rat brain membranes; assay type: cell membranes; method in brief: as §2
[9] = Toxicity in Swiss CB1 mouse assessed as sedation at 0.5 to 3.0 mg/kg, ip after 30 to 180 mins; assay type: organism-based; conditions: in vivo
Mu-type opioid receptor [10] = target: T1, Mu-type opioid receptor; assay: Potency index, ratio of test compounds intrinsic activity to DADLE intrinsic activity for agonist activity at Rluc-tagged MOR receptor (unknown origin) expressed in human […] cells co-expressing RGFP-fused to Gbeta1; assay type: cell-based
Method in brief: (§3)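 Enriched plasma membranes (3 µg protein) from SH-SY5Y cells stably co-expressing MOR-RLuc and Gβ1-RGFP, in DPBS. Membranes prepared by Dounce homogenisation in sucrose buffer and differential centrifugation. Coelenterazine 5 µM final; ligands in PBS-BSA 0.01% incubated 5 min at room temperature. Read-out is BRET ratio (510/460 nm). […] At least 5 experiments in duplicate.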

Mu-type opioid receptor [11] = target: T1, Mu-type opioid receptor; assay: Potency index, ratio of test compounds pEC50 to DADLE pEC50 for agonist activity at Rluc-tagged MOR receptor (unknown origin) expressed in human […] cells co-expressing RGFP-fused to Gbeta1; assay type: cell-based
Mu-type opioid receptor [12] = target: T1, Mu-type opioid receptor; assay: Potency index, ratio of test compounds EC50 to DADLE EC50 for agonist activity at Rluc-tagged MOR receptor (unknown origin) expressed in human […] cells co-expressing RGFP-fused to Gbeta1; assay type: cell-based; method in brief: as §3
Mus musculus [13] = assay: Antinociceptive activity in ip dosed Swiss CB1 mouse after 30 to 180 mins by radiant heat tail-flick method; assay type: functional
Method in brief: (§4)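 Male Swiss CB1 mice (25-30 g), habituated the day before. Radiant heat tail-flick: infrared source aimed at the lower third of the tail at 25 ± 1 °C. Baseline 3-5 s, mean of three readings 5 min apart; 20 s cutoff. Compounds in saline with DMSO (5%), given i.p. Latencies read at 30-180 min. […] Groups of 6-8 mice.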

[14] = Selectivity ratio of Ki for KOR in guinea pig brain membranes to Ki for MOR in rat brain membranes; assay type: cell membranes
[15] = target: T2, Delta-type opioid receptor; assay: Agonist activity at Rluc-tagged DOR receptor (unknown origin) expressed in human […] cells co-expressing RGFP-fused to beta-arrestin-2 assessed as increase in DOR/beta-arrestin-2 protein interaction incubated for 5 mins in presence of coelenterazine by BRET assay; assay type: cell-based
Mu-type opioid receptor [16] = target: Mu-type opioid receptor (Rattus norvegicus, UniProt P33535); assay: Displacement of [3H]-DAMGO from MOR in rat brain membranes incubated for 45 mins by liquid scintillation counting; assay type: cell membranes; method in brief: as §2
Sequence of Mu-type opioid receptor (Rattus norvegicus, UniProt P33535) (P33535 whole entry, the tested form may be a part): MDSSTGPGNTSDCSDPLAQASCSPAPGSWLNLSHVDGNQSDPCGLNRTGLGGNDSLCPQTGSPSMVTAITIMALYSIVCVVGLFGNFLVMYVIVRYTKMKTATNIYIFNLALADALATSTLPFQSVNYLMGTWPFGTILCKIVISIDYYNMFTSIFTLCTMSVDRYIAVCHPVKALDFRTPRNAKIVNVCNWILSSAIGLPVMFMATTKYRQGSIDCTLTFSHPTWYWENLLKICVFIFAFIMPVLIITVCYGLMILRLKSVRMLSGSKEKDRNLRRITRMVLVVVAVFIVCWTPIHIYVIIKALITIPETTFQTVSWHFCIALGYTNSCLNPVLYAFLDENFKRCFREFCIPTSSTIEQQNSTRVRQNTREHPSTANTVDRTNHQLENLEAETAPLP

Mu-type opioid receptor [17] = target: T1, Mu-type opioid receptor; assay: Potency index, ratio of test compounds pEC50 to DADLE pEC50 for agonist activity at Rluc-tagged MOR receptor (unknown origin) expressed in human […] cells co-expressing RGFP-fused to beta-arrestin-2; assay type: cell-based
[18] = target: Kappa-type opioid receptor (Cavia porcellus, UniProt P41144); assay: Displacement of [3H]-U69,593 from KOR in guinea pig brain membranes incubated for 30 mins by liquid scintillation counting; assay type: cell membranes
Sequence of Kappa-type opioid receptor (P41144 whole entry): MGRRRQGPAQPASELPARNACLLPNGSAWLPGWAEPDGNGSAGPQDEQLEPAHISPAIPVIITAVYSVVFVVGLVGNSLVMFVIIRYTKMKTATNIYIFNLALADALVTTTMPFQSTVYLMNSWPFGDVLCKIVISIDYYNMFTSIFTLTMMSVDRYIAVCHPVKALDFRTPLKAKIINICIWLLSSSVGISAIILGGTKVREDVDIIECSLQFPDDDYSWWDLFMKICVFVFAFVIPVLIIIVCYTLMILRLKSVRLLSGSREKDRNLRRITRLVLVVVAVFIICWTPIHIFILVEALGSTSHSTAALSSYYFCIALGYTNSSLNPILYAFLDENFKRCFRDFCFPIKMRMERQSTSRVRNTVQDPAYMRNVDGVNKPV
Method in brief: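 Guinea pig brain membranes (0.5 mg/mL) incubated 30 min at 30 °C with 1 nM [3H]-(+)-U69,593. Filtered and counted by liquid scintillation. Ki from nonlinear regression of a logistic fit. Three experiments in duplicate.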

[19] = Toxicity in Swiss CB1 mouse assessed as sedation at 0.5 to 5.0 mg/kg, ip after 30 to 180 mins; assay type: organism-based; conditions: in vivo
Mus musculus [20] = assay: Antinociceptive activity in ip dosed Swiss CB1 mouse after 60 to 180 mins by radiant heat tail-flick method; assay type: functional, organism-based; method in brief: as §4
[21] = Toxicity in Swiss CB1 mouse assessed as locomotor activity at 0.5 to 5.0 mg/kg, ip after 30 to 180 mins; assay type: organism-based; conditions: in vivo
Homo sapiens = species: Homo sapiens; assay: Selectivity ratio of agonist activity at Rluc-tagged MOR receptor (unknown origin) expressed in human SH-5YSY cells co-expressing RGFP-fused to Gbeta1 assessed as increase in MOR/G beta1 protein interaction incubated for 5 mins in presence of coelenterazine by BRET assay over Agonist activity at Rluc-tagged DOR receptor (unknown origin) expressed in human […] cells co-expressing RGFP-fused to Gbeta1 assessed as increase in DOR/G beta1 protein interaction incubated for 5 mins in presence of coelenterazine by BRET assay; assay type: cell-based

| Structure (SMILES) | Ratio (Mu-type opioid receptor [1]) | Ki [2] | EC50 (Mu-type opioid receptor [3]) | fold change (FC) (Mu-type opioid receptor [5]) | EC50 [6] | EC50 (Mu-type opioid receptor [7]) | Ratio (Mu-type opioid receptor [8]) | Ratio Ki (Rattus norvegicus) | Ratio (Mu-type opioid receptor [10]) | Ratio (Mu-type opioid receptor [11]) | Ratio (Mu-type opioid receptor [12]) | ED50 (Mus musculus [13]) | Ratio Ki [14] | EC50 [15] | Ki (Mu-type opioid receptor [16]) | Ratio (Mu-type opioid receptor [17]) | Ki [18] | Ratio (Homo sapiens) | also measured |
| --- | --- | --- | --- | --- | --- | --- | --- | --- | --- | --- | --- | --- | --- | --- | --- | --- | --- | --- | --- |
| CO[C@H](CN1CC[C@@]2(C)c3cc(O)ccc3C[C@@H]1[C@@H]2C)c1ccccc1 | 0.11 | 2.59 nM | 4.68 nM | 0.82 | 32.4 nM | 151 nM | 0.72 | 5.18 | 0.93 | 30 | 0.04 | 0.6 mg/kg | 53 | 1860 nM | 0.5 nM | 9 | 26.5 nM | – | Activity [4]: Non-Toxic; Activity [9]: Non-Toxic |
| COC(CN1CC[C@@]2(C)c3cc(O)ccc3C[C@@H]1[C@@H]2C)c1ccccc1 (some centres undefined) | 0.2 | – | 12.6 nM | 0.57 | 95.5 nM | 275 nM | 0.71 | – | 0.92 | 10 | 0.1 | – | – | 2240 nM | – | 5 | – | – | – |
| CO[C@@H](CN1CC[C@@]2(C)c3cc(O)ccc3C[C@@H]1[C@@H]2C)c1ccccc1 | – | 151 nM | – | – | – | – | – | 12.3 | – | – | – | 1.8 mg/kg | 19.2 | – | 12.3 nM | – | 236 nM | – | Activity [19]: Non-Toxic; Activity (Mus musculus [20]): Active; Activity [21]: Non-Toxic |
| C[C@H]1[C@H]2Cc3ccc(O)cc3[C@]1(C)CCN2C[C@H](O)c1ccccc1 | – | – | 22.4 nM | – | 58.9 nM | – | – | – | 0.82 | – | 0.19 | – | – | – | – | – | – | 0.4 | – |
| C[C@H]1[C@H]2Cc3ccc(O)cc3[C@]1(C)CCN2C[C@@H](O)c1ccccc1 | – | – | 6.61 nM | – | 14.5 nM | – | – | – | 0.87 | – | 0.06 | – | – | – | – | – | – | 0.46 | – |
